Reference: ChEMBL document CHEMBL3804761, “Synthesis of a stable and orally bioavailable englerin analogue” (Bioorg Med Chem Lett, 2016)

Experiments:
Type in all cases: functional
786-0 [1] = experiment: Growth inhibition of human 786-0 cells incubated for 48 hrs by sulforhodamine B assay; settings: 786-0, 48 h
Method in brief: (§1)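 NCI 60-cell-line panel, standard protocol. Cells exposed to compound for two days, growth read by sulforhodamine B staining. Tested at five 10-fold dilutions, top concentration 100 µM, to give dose-response curves.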

[2] = Growth inhibition of human OVCAR3 cells incubated for 48 hrs by sulforhodamine B assay; settings: OVCAR-3, 48 h; method in brief: as §1
MDA-MB-435 = experiment: Growth inhibition of human MDA-MB-435 cells assessed as cell growth at 10 uM incubated for 48 hrs by sulforhodamine B assay relative to control; settings: MDA-MB-435, 48 h, read-out: Activity
Method in brief: (§2)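 Run in the standard NCI 60-cell-line screen. Cells were exposed to drug for two days, and the read-out was sulforhodamine B staining. Compound was tested at a single final concentration of 10 µM in every line, and results are reported as growth percent.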

A498 = experiment: Growth inhibition of human A498 cells incubated for 48 hrs by sulforhodamine B assay; settings: A498, 48 h
[3] = Growth inhibition of human SW620 cells incubated for 48 hrs by sulforhodamine B assay; settings: SW-620, 48 h
Method in brief: (§3)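 Tested in the standard NCI 60-cell-line protocol with two-day drug exposure and a sulforhodamine B endpoint. Compounds were first screened at a single final concentration of 10 µM, reported as growth percent. They were then run as five 10-fold dilutions starting from a high concentration of 100 µM to give dose-response curves.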

[4] = Growth inhibition of human LOXIMVI cells incubated for 48 hrs by sulforhodamine B assay; settings: LOX IMVI; method in brief: as §1
[5] = Growth inhibition of human TK10 cells assessed as cell growth at 10 uM incubated for 48 hrs by sulforhodamine B assay relative to control; settings: TK-10, 48 h, read-out: Activity
Method in brief: (§4)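 NCI 60-cell line standard protocol, one-dose screen: single final concentration 10 µM, 2-day drug exposure, sulforhodamine B (SRB) endpoint; read-out is growth percent relative to untreated control.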

[6] = Growth inhibition of human COLO205 cells assessed as cell growth at 10 uM incubated for 48 hrs by sulforhodamine B assay relative to control; settings: COLO 205, 48 h, read-out: Activity; method in brief: as §2
[7] = Growth inhibition of human MOLT4 cells incubated for 48 hrs by sulforhodamine B assay; settings: MOLT-4, 48 h; method in brief: as §1
[8] = Growth inhibition of human OVCAR5 cells incubated for 48 hrs by sulforhodamine B assay; settings: OVCAR-5, 48 h; method in brief: as §1
[9] = Growth inhibition of human MOLT4 cells assessed as cell growth at 10 uM incubated for 48 hrs by sulforhodamine B assay relative to control; settings: MOLT-4, 48 h, read-out: Activity; method in brief: as §2
[10] = Growth inhibition of human SNB19 cells incubated for 48 hrs by sulforhodamine B assay; settings: SNB-19, 48 h; method in brief: as §3
[11] = Growth inhibition of human UO31 cells assessed as cell growth at 10 uM incubated for 48 hrs by sulforhodamine B assay relative to control; settings: UO-31, 48 h, read-out: Activity; method in brief: as §4
U-251 = experiment: Growth inhibition of human U251 cells incubated for 48 hrs by sulforhodamine B assay; settings: U-251, 48 h; method in brief: as §3
[12] = Growth inhibition of human UACC257 cells incubated for 48 hrs by sulforhodamine B assay; settings: UACC-257, 48 h; method in brief: as §3
[13] = Growth inhibition of human IGROV1 cells incubated for 48 hrs by sulforhodamine B assay; settings: IGROV-1, 48 h; method in brief: as §1
[14] = Growth inhibition of human SNB19 cells assessed as cell growth at 10 uM incubated for 48 hrs by sulforhodamine B assay relative to control; settings: SNB-19, 48 h, read-out: Activity; method in brief: as §2
[15] = Growth inhibition of human UO31 cells incubated for 48 hrs by sulforhodamine B assay; settings: UO-31, 48 h; method in brief: as §3
HT-29 = experiment: Growth inhibition of human HT-29 cells assessed as cell growth at 10 uM incubated for 48 hrs by sulforhodamine B assay relative to control; settings: HT-29, 48 h, read-out: Activity; method in brief: as §2
[16] = Growth inhibition of human HCT116 cells incubated for 48 hrs by sulforhodamine B assay; settings: HCT-116, 48 h; method in brief: as §1
[17] = Growth inhibition of human HOP92 cells assessed as cell growth at 10 uM incubated for 48 hrs by sulforhodamine B assay relative to control; settings: HOP-92, 48 h, read-out: Activity
Method in brief: (§5)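 Single-dose screen in the NCI 60-cell-line panel at one final concentration of 10 µM. Two-day drug exposure with a sulforhodamine B endpoint. Values are growth percent for each cell line.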

786-0 [18] = experiment: Growth inhibition of human 786-0 cells assessed as cell growth at 10 uM incubated for 48 hrs by sulforhodamine B assay relative to control; settings: 786-0, 48 h, read-out: Activity; method in brief: as §2
[19] = Growth inhibition of human SF268 cells assessed as cell growth at 10 uM incubated for 48 hrs by sulforhodamine B assay relative to control; settings: SF-268, 48 h, read-out: Activity; method in brief: as §2
SN12C = experiment: Growth inhibition of human SN12C cells incubated for 48 hrs by sulforhodamine B assay; method in brief: as §3
[20] = Growth inhibition of human LOXIMVI cells assessed as cell growth at 10 uM incubated for 48 hrs by sulforhodamine B assay relative to control; settings: LOX IMVI, read-out: Activity; method in brief: as §5
[21] = Growth inhibition of human SKOV3 cells incubated for 48 hrs by sulforhodamine B assay; settings: SK-OV-3, 48 h; method in brief: as §3
[22] = Growth inhibition of human HOP92 cells incubated for 48 hrs by sulforhodamine B assay; settings: HOP-92, 48 h; method in brief: as §1
MCF7 = experiment: Growth inhibition of human MCF7 cells assessed as cell growth at 10 uM incubated for 48 hrs by sulforhodamine B assay relative to control; settings: MCF7, 48 h, read-out: Activity; method in brief: as §2
T47D = experiment: Growth inhibition of human T47D cells assessed as cell growth at 10 uM incubated for 48 hrs by sulforhodamine B assay relative to control; settings: read-out: Activity; method in brief: as §4
[23] = read-out: pLC50 (the source's name) (converted)

CC(C)[C@@]12C[C@@H](NC(=O)CO)[C@@](C)(O1)[C@@H]1CC[C@@H](C)[C@H]1[C@@H]2OC(=O)/C=C/c1ccccc1
GI50 (786-0 [1]): 3.63 µM | LC50 (786-0 [1]): > 50.1 µM | TGI (786-0 [1]; read-out: pTGI (converted)): 24 µM | GI50 [2]: 14.8 µM | LC50 [2]: > 50.1 µM | TGI ([2]; read-out: pTGI (converted)): 49 µM | growth at 10 µM (MDA-MB-435): 94.6% | LC50 (A498): 29.5 µM | GI50 (A498; read-out: GI50): 162 nM | GI50 (A498; read-out: pGI50 (converted)): 162 nM | TGI (A498; read-out: pTGI (converted)): 2450 nM | GI50 [3]: 22.4 µM | LC50 (50% lethal concentration) [3]: > 50.1 µM | TGI ([3]; read-out: pTGI (converted)): > 50.1 µM | GI50 [4]: 14.5 µM | LC50 [4]: > 50.1 µM | TGI ([4]; read-out: pTGI (converted)): > 50.1 µM | growth at 10 µM [5]: 102% | growth at 10 µM [6]: 96.4% | GI50 [7]: 15.8 µM | LC50 [7]: > 50.1 µM | TGI ([7]; read-out: pTGI (converted)): > 50.1 µM | GI50 [8]: 23.4 µM | LC50 [8]: > 50.1 µM | TGI ([8]; read-out: pTGI (converted)): > 50.1 µM | growth at 10 µM [9]: 76% | GI50 [10]: 24.5 µM | CC50 [10, 23]: > 50.1 µM | TGI ([10]; read-out: pTGI (converted)): > 50.1 µM | growth at 10 µM [11]: 57.2% | GI50 (U-251): 15.5 µM | LC50 (concentration giving 50% net cell kill) (U-251): > 50.1 µM | TGI (U-251; read-out: pTGI (converted)): > 50.1 µM | GI50 [12]: 10.5 µM | CC50 [12, 23]: > 50.1 µM | TGI ([12]; read-out: pTGI (converted)): 45.7 µM | GI50 [13]: > 50.1 µM | CC50 [13, 23]: > 50.1 µM | TGI ([13]; read-out: pTGI (converted)): > 50.1 µM | growth at 10 µM [14]: 103% | GI50 [15]: 6.17 µM | CC50 [15, 23]: > 50.1 µM | TGI ([15]; read-out: pTGI (converted)): > 50.1 µM | growth at 10 µM (HT-29): 93% | GI50 [16]: 10.7 µM | LC50 [16]: > 50.1 µM | TGI ([16]; read-out: pTGI (converted)): 38 µM | growth at 10 µM [17]: 88.6% | growth at 10 µM (786-0 [18]): 73.1% | growth at 10 µM [19]: 84.4% | GI50 (SN12C): 10.7 µM | CC50 (SN12C; [23]): > 50.1 µM | TGI (SN12C; read-out: pTGI (converted)): > 50.1 µM | growth at 10 µM [20]: 102% | GI50 [21]: > 50.1 µM | LC50 [21]: > 50.1 µM | TGI ([21]; read-out: pTGI (converted)): > 50.1 µM | GI50 [22]: 5.25 µM | LC50 [22]: > 50.1 µM | TGI ([22]; read-out: pTGI (converted)): 24 µM | growth at 10 µM (MCF7): 94.4% | growth at 10 µM (T47D): 76.3%
